Reference: ChEMBL document CHEMBL3588824, “Bioactive Diterpenoids from the Leaves of Callicarpa macrophylla” (J Nat Prod, 2015)
Calls of active or inactive are those of the source. No cut-off for these calls is given here.

Assays:
[1] = system: PC-12; assay: Stimulation of nerve growth factor-mediated neurite outgrowth in rat PC12 cells incubated for 96 hrs in presence of 20 ng/ml NGF by phase contrast microscopy; type: functional, cell-based
How it was run: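 PC12 cells (DMEM, 5% FBS, 5% HS, 37 °C, 5% CO2) were detached with 1 mM EGTA/PBS for 15 min and seeded on poly-L-lysine at 3 × 10^4 cells/well. After 24 h they got test medium (1% FBS, 1% HS, 20 ng/mL NGF, graded compound levels) for 96 h. Cells were scored by phase contrast (neurite ≥ soma diameter) as % neurite-bearing; triplicates; EC50 by regression.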

[2] = system: PC-12; assay: Stimulation of neurite outgrowth in rat PC12 cells incubated for 96 hrs in absence of 20 ng/ml NGF by phase contrast microscopy; type: functional, cell-based
[3] = Rattus norvegicus, PC-12, 96 h, read-out: EC50

Structure (SMILES)	EC50 [1, 3] [µM]	EC50 ([1]; pc-12)	Activity [2]
C=C1CC[C@H]2C(C)(C)C(=O)CC[C@]2(C)[C@H]1CC/C(C)=C/C(=O)O	6		
C=C[C@@]1(C)CCC2=C(C1)[C@H](OC)C[C@H]1[C@](C)(CO)CCC[C@]21C		Not Active	inactive
CC(C)[C@@]12C=C3[C@@H](O)C[C@@H]4[C@@](C)(C(=O)O)CCC[C@@]4(C)[C@]3(CC1)OO2	10.6		
CC1(C)C(=O)CC[C@]2(C)[C@@H]1CC[C@]13C[C@@H](CC[C@H]12)[C@](O)(CO)C3	19.7		
C=C(C)c1ccc2c(c1)CC[C@H]1[C@](C)(C(=O)O)CCC[C@]21C	> 30		
C=C[C@@]1(C)CC[C@H]2C(=CC[C@@H]3[C@]2(C)CCC[C@@]3(C)C(=O)O)[C@H]1O	16		
CC(=O)OC[C@]1(O)C[C@]23CC[C@@H]4C(C)(C)C(=O)CC[C@@]4(C)[C@@H]2CC[C@@H]1C3	11		
C=C[C@@]1(C)CC[C@H]2C(=CC[C@H]3[C@](C)(CO)CCC[C@]23C)[C@H]1O	7.6		
CC(C)[C@]12CC[C@@]34O[C@@]3(CC[C@H]3[C@](C)(C(=O)O)CCC[C@@]34C)[C@H]1O2		Not Active	inactive
CC(C)[C@@]12CC[C@@]3(CC[C@H]4[C@](C)(C(=O)O)CCC[C@]4(C)C3=O)[C@@H]1O2	> 30		
C=C[C@@]1(C)CCC2=C(C1)[C@H](OC)C[C@H]1[C@](C)(C(=O)O)CCC[C@]21C		Not Active	inactive
CC(C)c1ccc2c(c1)C(=O)C[C@H]1[C@](C)(C(=O)O)CCC[C@]21C		Not Active	inactive
CC(C)c1ccc2c(c1)[C@H](O)C[C@H]1[C@](C)(C(=O)O)CCC[C@]21C		Not Active	inactive
C=C[C@@]1(C)CC[C@H]2C(=CC[C@@H]3[C@]2(C)CCC[C@@]3(C)O)[C@H]1O		Not Active	inactive
